Experimental data taken from ChEMBL document CHEMBL1221166, “Molecular basis of inverse agonism in a G protein-coupled receptor” (Nat Chem Biol, 2005).
The source made the active and inactive calls. The calls are words filed in the database; no cut-off is given here.

Molecular target: T1, Alpha-2A adrenergic receptor (Homo sapiens) (UniProt P08913)
T1 sequence (whole entry): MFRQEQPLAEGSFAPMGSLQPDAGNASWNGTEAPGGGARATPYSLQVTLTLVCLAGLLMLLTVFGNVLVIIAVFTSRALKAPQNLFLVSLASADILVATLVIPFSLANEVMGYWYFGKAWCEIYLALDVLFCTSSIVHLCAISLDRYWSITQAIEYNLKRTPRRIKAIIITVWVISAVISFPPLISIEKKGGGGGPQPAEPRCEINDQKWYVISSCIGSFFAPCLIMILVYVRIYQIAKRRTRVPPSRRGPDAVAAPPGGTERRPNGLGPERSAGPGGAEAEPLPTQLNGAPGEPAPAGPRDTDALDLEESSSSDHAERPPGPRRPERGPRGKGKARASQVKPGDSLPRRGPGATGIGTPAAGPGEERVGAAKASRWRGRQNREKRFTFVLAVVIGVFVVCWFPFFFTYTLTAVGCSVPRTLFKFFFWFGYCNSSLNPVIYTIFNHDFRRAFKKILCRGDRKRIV
Assay: Partial agonist activity at adrenergic alpha2A receptor expressed in HEK293 cells coexpressing yellow fluorescent and cyan fluorescent protein assessed as effect on kinetics of receptor conformational change by FRET assay
Type: functional, cell-based
Procedure, shortened: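 HEK293 cells expressing α2AAR tagged with CFP/YFP were superfused rapidly with ligand at room temperature. The time course of the corrected FYFP/FCFP ratio was fitted with a monoexponential equation to give kobs. kobs was then plotted against the percentage FRET change.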

Activity, active:
Cc1cc(C(C)(C)C)c(O)c(C)c1CC1=NCCN1
Clc1cccc(Cl)c1NC1=NCCN1
COc1nc(C)nc(Cl)c1NC1=NCCN1
NCCc1ccc(O)c(O)c1

Molecular target: T1, Alpha-2A adrenergic receptor (Homo sapiens)
Assay: Inverse agonist activity at adrenergic alpha2A receptor expressed in HEK293 cells coexpressing yellow fluorescent and cyan fluorescent protein assessed as increase in resonance signal at 100 uM by FRET assay
Type: functional, cell-based
Procedure, shortened: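 Single HEK293 cells expressing α2AAR tagged with CFP/YFP were grown on coverslips and kept at room temperature. They were continuously superfused with HEPES buffer at pH 7.4 (137 mM NaCl, 0.1% BSA), and ligand was applied by solenoid-valve rapid superfusion. YFP and CFP emissions were recorded by dual-emission photometry on a 100× oil objective. FRET was taken as the spillover-corrected ratio FYFP/FCFP, with photobleaching drift subtracted where needed.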

Activity, active:
COC1(C2=NCCN2)COc2ccccc2O1 (stereo unspecified)
CN1CC[C@]2(CCN3CCc4c(oc5ccccc45)[C@@H]3C2)N(C)C1=O
